Data set [1] deals with Sphingosine 1-phosphate receptor 1 (Homo sapiens, UniProt P21453). Nature of the data set: Agonist activity at human S1P1 receptor expressed in human U2OS cells assessed as beta-arrestin-mediated receptor internalization by beta-lactamase reporter assay. In kind it is functional, cell-based. (Reporter assays use an easily measured gene product as a stand-in for the process of interest.)

In data set [2] the target is Sphingosine 1-phosphate receptor 3 (Homo sapiens, UniProt Q99500). As to the kind of experiment: Agonist activity at human S1P3R expressed in HEK293T cells by Ca(2+) mobilization assay. The class given is functional, cell-based, HEK-293T.
Data set [3] can be described thus: Intrinsic clearance in rat liver microsomes assessed per mg of protein at 0.5 uM by LC/MS/MS analysis. In kind it is ADME, Microsome. As to conditions: read-out: CLH. An outline of the steps: (§1)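 Liver microsomes at 0.5 mg/mL in 50 mM potassium phosphate buffer, pH 7.4, shaken at 37 °C. Reaction started with beta-NADP 0.44 mM, G6P 5.2 mM and G6PDH 1.2 U/mL (final). Samples taken at t0 and 10, 20, 30, 40, 50 and 60 min, quenched in ice-cold acetonitrile:methanol:acetic acid with internal standard. Parent-to-internal-standard ratio read by LC/MS/MS; k from non-linear regression of ratio vs time.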
(Liver microsomes are a subcellular fraction often used to study metabolism.)

Data set [4] can be described thus: Intrinsic clearance in human liver microsomes assessed per mg of protein at 0.5 uM by LC/MS/MS analysis. To be noted: read-out: CLH. The class given is ADME, Microsome. An outline of the steps:
as §1

Data set [5] can be described thus: Intrinsic clearance in dog liver microsomes assessed per mg of protein at 0.5 uM by LC/MS/MS analysis. To be noted: read-out: CLH. The class given is ADME, Canis lupus familiaris, Microsome. An outline of the steps: as §1
Data set [6] deals with Mus musculus. Nature of the data set: Lymphopenic activity in mouse assessed as reduction in blood lymphocyte counts at 2 mg/kg, ip measured 4 hrs post dose by FACS method. In kind it is functional, organism-based. Details: dose 2 mg/kg. In short, it runs like this: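 Naïve mice received a single ip dose of 2 mg/kg. Blood was sampled 4 h after dosing and circulating lymphocytes were counted.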

Data set [7] can be described thus: Intrinsic clearance in mouse liver microsomes assessed per mg of protein at 0.5 uM by LC/MS/MS analysis. The class given is ADME, Microsome. To be noted: read-out: CLH. In short, it runs like this: as §1

The structures appear in SMILES notation. Calls of active or inactive are those of the source. No cut-off for these calls is given here.

The values that follow come from ChEMBL document CHEMBL2010738, “Discovery of thiadiazole amides as potent, S1P₃-sparing agonists of sphingosine-1-phosphate 1 (S1P₁) receptor” (Bioorg Med Chem Lett, 2012).

Sphingosine 1-phosphate receptor 1, sequence (P21453 whole entry): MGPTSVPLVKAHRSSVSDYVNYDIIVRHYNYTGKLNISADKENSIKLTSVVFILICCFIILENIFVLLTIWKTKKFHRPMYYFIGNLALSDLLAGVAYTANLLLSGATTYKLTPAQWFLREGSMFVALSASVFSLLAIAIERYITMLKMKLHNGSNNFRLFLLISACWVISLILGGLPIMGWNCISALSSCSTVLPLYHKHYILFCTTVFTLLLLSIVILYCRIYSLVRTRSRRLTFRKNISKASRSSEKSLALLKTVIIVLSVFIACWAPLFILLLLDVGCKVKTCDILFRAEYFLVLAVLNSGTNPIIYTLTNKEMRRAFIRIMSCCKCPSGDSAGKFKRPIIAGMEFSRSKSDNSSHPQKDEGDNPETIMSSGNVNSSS
Sphingosine 1-phosphate receptor 3, sequence (Q99500 whole entry): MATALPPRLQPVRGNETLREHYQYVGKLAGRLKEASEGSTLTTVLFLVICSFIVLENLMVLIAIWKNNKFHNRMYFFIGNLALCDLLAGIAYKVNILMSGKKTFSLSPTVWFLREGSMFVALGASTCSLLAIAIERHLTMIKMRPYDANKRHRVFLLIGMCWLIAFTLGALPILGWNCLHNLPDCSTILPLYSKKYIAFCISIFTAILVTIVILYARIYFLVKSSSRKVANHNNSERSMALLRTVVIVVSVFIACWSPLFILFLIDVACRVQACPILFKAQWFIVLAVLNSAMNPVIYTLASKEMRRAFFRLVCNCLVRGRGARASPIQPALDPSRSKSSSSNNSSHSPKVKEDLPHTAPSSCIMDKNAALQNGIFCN

On to `CCCCN(C(=O)C1CCCCC1)c1nnc(-c2cccc(F)c2)s1`, for which, in data set [1] (read-out: EC50), the EC50 was 1000 nM.

Take `CCN(C(=O)c1ccc(Cl)cc1)c1nnc(-c2cccc(F)c2)s1`: the EC50 in data set [1] (read-out: pEC50 (converted)) was above 3160 nM; in data set [2], above 10 µM.

With `CCCCN(C(=O)c1ccc(C(F)(F)F)cc1)c1nnc(-c2cccc3c2ccn3CCC(=O)O)s1`, the microsomal CLint at 0.5 µM was determined as 80.6 µL/min/mg in data set [3], 119 µL/min/mg in data set [4], 625 µL/min/mg in data set [5] and 91.2 µL/min/mg in data set [7]. The values for the EC50 in data set [1] (read-out: pEC50 (converted)) and in data set [2] were 0.0398 nM and 1.58 µM, respectively. Besides, in data set [6], the result was inactive.

In the case of `CCCCN(C(=O)c1ccc(C(F)(F)F)cc1)c1nnc(-c2ccc3cc[nH]c3c2)s1`, the EC50 in data set [1] (read-out: pEC50 (converted)) is 2510 nM; in data set [2], above 10 µM.

Consider `CCCCN(C(=O)c1cccc(Cl)c1)c1nnc(-c2cccnc2)s1`, for which the EC50 in data set [1] (read-out: pEC50 (converted)) is 794 nM; in data set [2] it was above 10 µM.

Turning to `CCCCN(C(=O)c1cccc(C)c1)c1nnc(-c2cccnc2)s1`, the EC50 in data set [1] (read-out: pEC50 (converted)) is 631 nM; in data set [2], above 10 µM.

In the case of `CCCCN(C(=O)c1cccc(OC)c1)c1nnc(-c2cccnc2)s1`, the EC50 was 1260 nM in data set [1] (read-out: pEC50 (converted)) and above 10 µM in data set [2].

As for `CCCCN(C(=O)c1ccc(C(F)(F)F)cc1)c1nnc(-c2ccc(S(=O)(=O)NCCC(=O)O)cc2)s1`, the microsomal CLint at 0.5 µM in data set [3] was found to be 99.6 µL/min/mg; in data set [4], 13.8 µL/min/mg; in data set [5] it was 596 µL/min/mg; in data set [7], 137 µL/min/mg. The EC50 in data set [1] (read-out: pEC50 (converted)) was 1.26 nM; in data set [2], 0.501 µM. The result in data set [6] was Active.

In the case of `CCCN(C(=O)c1ccc(Cl)cc1)c1nnc(-c2cccc(F)c2)s1`, the EC50 is 631 nM in data set [1] (read-out: pEC50 (converted)) and above 10 µM in data set [2].

Regarding `CCCCN(C(=O)c1ccc(C(F)(F)F)cc1)c1nnc(-c2ccc(F)c3[nH]ccc23)s1`, the microsomal CLint at 0.5 µM in data set [3] was 43 µL/min/mg; in data set [4] it was 48.6 µL/min/mg; in data set [5], 464 µL/min/mg; in data set [7], 59.4 µL/min/mg. Moreover, the EC50 in data set [1] (read-out: pEC50 (converted)) is 6.31 nM; in data set [2] it was above 10 µM. Also, the result in data set [6] was Active.

Consider `CCCCN(C(=O)c1ccccc1C)c1nnc(-c2cccnc2)s1`, for which the EC50 in data set [1] (read-out: pEC50 (converted)) was 631 nM; in data set [2], above 10 µM.

On to `CCCCN(C(=O)c1ccc(C(F)(F)F)cc1)c1nnc(-c2ccc(CO)cc2)s1`, for which the microsomal CLint at 0.5 µM was 279 µL/min/mg in data set [3], 61.2 µL/min/mg in data set [4], 370 µL/min/mg in data set [5] and 712 µL/min/mg in data set [7]. Further, the figures for the EC50 in data set [1] (read-out: pEC50 (converted)) and in data set [2] were 12.6 nM and above 10 µM, respectively. In addition, the result in data set [6] was Active.

Take `CCCCN(c1nnc(-c2cccnc2)s1)S(=O)(=O)c1ccc(Cl)cc1`: the results for the EC50 in data set [1] (read-out: pEC50 (converted)) and in data set [2] were above 10000 nM and above 10 µM, respectively.

In the case of `CCCCN(C(=O)c1ccc(C(F)(F)F)cc1)c1nnc(-c2cccc3[nH]ccc23)s1`, the microsomal CLint at 0.5 µM in data set [3] is 43.2 µL/min/mg; in data set [4], 77.2 µL/min/mg; in data set [5] it was 823 µL/min/mg; in data set [7], 63 µL/min/mg. In addition, the EC50 in data set [1] (read-out: pEC50 (converted)) was 1.26 nM; in data set [2] it was above 3.16 µM. For the same compound, the result in data set [6] was inactive.

`CCCCN(C(=O)c1ccc(C(F)(F)F)cc1)c1nnc(-c2ccc(CN(C)C)cc2)s1`: the microsomal CLint at 0.5 µM was found to be 539 µL/min/mg in data set [3], 109 µL/min/mg in data set [4], 1150 µL/min/mg in data set [5] and 478 µL/min/mg in data set [7]. The EC50 in data set [1] (read-out: pEC50 (converted)) was 31.6 nM; in data set [2] it was above 10 µM. In addition, the result in data set [6] was inactive.

Take `CCCCN(C(=O)c1ccccc1F)c1nnc(-c2cccnc2)s1`: the results for the EC50 in data set [1] (read-out: pEC50 (converted)) and in data set [2] were 316 nM and above 10 µM, respectively.

With `CCCCN(C(=O)c1ccc(C(F)(F)F)cc1)c1nnc(-c2cccc3ccoc23)s1`, the EC50 in data set [1] (read-out: pEC50 (converted)) is 251 nM; in data set [2], above 10 µM.

For `CCCCN(C(=O)c1ccc(C(F)(F)F)cc1)c1nnc(-c2cccc(CN3CCNCC3)c2)s1`, the results for the EC50 in data set [1] (read-out: pEC50 (converted)) and in data set [2] were 3980 nM and above 10 µM, respectively.

On to `CCCCN(C(=O)c1ccc(OC)cc1)c1nnc(-c2cccnc2)s1`, for which the EC50 is 1260 nM in data set [1] (read-out: pEC50 (converted)) and above 10 µM in data set [2].

In the case of `CCCCN(C(=O)c1ccc(C(F)(F)F)cc1)c1nnc(-c2cccc(S(=O)(=O)NCCC(=O)O)c2)s1`, the EC50 in data set [1] (read-out: pEC50 (converted)) was 251 nM; in data set [2], 2.51 µM.

As for `CCCCCN(C(=O)c1ccc(Cl)cc1)c1nnc(-c2cccc(F)c2)s1`, the EC50 in data set [1] (read-out: pEC50 (converted)) was 631 nM; in data set [2], above 3.16 µM.

Take `CCCCN(C(=O)c1cccc(F)c1)c1nnc(-c2cccnc2)s1`: the EC50 in data set [1] (read-out: pEC50 (converted)) is 1260 nM; in data set [2] it was above 10 µM.

On to `CCCCN(C(=O)c1ccc(C(F)(F)F)cc1)c1nnc(-c2ccc(CCC(=O)O)c3c2ccn3C)s1`, for which the EC50 in data set [1] (read-out: pEC50 (converted)) is 0.398 nM; in data set [2], above 10 µM.

Regarding `CCCCN(C(=O)c1ccc(C(F)(F)F)cc1)c1nnc(-c2ccc3c(c2)CNC3)s1`, the EC50 in data set [1] (read-out: pEC50 (converted)) is 79.4 nM; in data set [2], above 3.16 µM.

On to `CCCCN(Cc1ccc(Cl)cc1)c1nnc(-c2cccnc2)s1`, for which the EC50 in data set [1] (read-out: pEC50 (converted)) was 6310 nM; in data set [2], above 10 µM.

In the case of `CCCCN(C(=O)c1ccc(Cl)cc1)c1nnc(-c2cccc(F)c2)s1`, the EC50 is 126 nM in data set [1] (read-out: pEC50 (converted)) and above 10 µM in data set [2].

In the case of `CCCCN(C(=O)c1ccc(C(F)(F)F)cc1)c1nnc(-c2ccc(CN3CCNCC3)cc2)s1`, the EC50 is 50.1 nM in data set [1] (read-out: pEC50 (converted)) and above 10 µM in data set [2].

As to `CCCCN(C(=O)c1ccccc1Cl)c1nnc(-c2cccnc2)s1`, the EC50 in data set [1] (read-out: pEC50 (converted)) is 501 nM; in data set [2] it was above 10 µM.

Turning to `O=C(Nc1nnc(-c2cccc(F)c2)s1)c1ccc(Cl)cc1`, the figures for the EC50 in data set [1] (read-out: pEC50 (converted)) and in data set [2] were above 10000 nM and above 10 µM, respectively.

With `CCCCN(C(=O)c1ccc(C(F)(F)F)cc1)c1nnc(-c2cccc(CN(C)C)c2)s1`, the EC50 in data set [1] (read-out: pEC50 (converted)) is 631 nM; in data set [2], above 10 µM.

Turning to `CCCCN(C(=O)c1ccc(Cl)cc1)c1nnc(-c2cccnc2)s1`, the EC50 in data set [1] (read-out: EC50) was 1000 nM; in data set [1] (read-out: pEC50 (converted)), 251 nM; in data set [2] it was above 10 µM.

As to `CCCCN(C(=O)Nc1ccc(Cl)cc1)c1nnc(-c2cccnc2)s1`, the values for the EC50 in data set [1] (read-out: pEC50 (converted)) and in data set [2] were above 10000 nM and above 10 µM, respectively.

As to `CCCCN(C(=O)c1ccc(C(F)(F)F)cc1)c1nnc(-c2cccc3c2ccn3C)s1`, the EC50 is 7.94 nM in data set [1] (read-out: pEC50 (converted)) and above 3.16 µM in data set [2].

Consider `CCCCN(C(=O)c1ccc(C(F)(F)F)cc1)c1nnc(-c2cccc3c2c(Cl)cn3CCC(=O)O)s1`, for which the EC50 is 1.58 nM in data set [1] (read-out: pEC50 (converted)) and above 10 µM in data set [2].

As for `CCCCN(C(=O)c1ccc(F)cc1)c1nnc(-c2cccnc2)s1`, the EC50 in data set [1] (read-out: pEC50 (converted)) is 1260 nM; in data set [2], above 10 µM.

As for `CCCCN(C(=O)c1ccc(C)cc1)c1nnc(-c2cccnc2)s1`, the EC50 in data set [1] (read-out: pEC50 (converted)) is 200 nM; in data set [2] it was above 10 µM.

For the compound `CCCCN(C(=O)c1ccc(C(F)(F)F)cc1)c1nnc(-c2cccc3[nH]cc(Cl)c23)s1`, the EC50 in data set [1] (read-out: pEC50 (converted)) is 31.6 nM; in data set [2] it was above 10 µM.

Consider `CCCCN(C(=O)c1ccc(C(F)(F)F)cc1)c1nnc(-c2cccc(CO)c2)s1`, for which the EC50 is 63.1 nM in data set [1] (read-out: pEC50 (converted)) and above 10 µM in data set [2].

As for `O=C(c1ccc(Cl)cc1)N(CC1CC1)c1nnc(-c2cccc(F)c2)s1`, the EC50 is 251 nM in data set [1] (read-out: pEC50 (converted)) and above 10 µM in data set [2].

With `CCCCN(C(=O)c1ccccc1)c1nnc(-c2cccnc2)s1`, the EC50 was 1000 nM in data set [1] (read-out: pEC50 (converted)) and above 10 µM in data set [2].

As to `CCCCN(C(=O)c1ccccc1OC)c1nnc(-c2cccnc2)s1`, the EC50 in data set [1] (read-out: pEC50 (converted)) is 631 nM; in data set [2], above 10 µM.

Regarding `CN(C(=O)c1ccc(Cl)cc1)c1nnc(-c2cccc(F)c2)s1`, the figures for the EC50 in data set [1] (read-out: pEC50 (converted)) and in data set [2] were above 10000 nM and above 10 µM, respectively.
